ChEMBL document CHEMBL2390862, “Enmein-type diterpenoid analogs from natural kaurene-type oridonin: Synthesis and their antitumor biological evaluation” (Eur J Med Chem, 2013)

Columns and labels:
Format in all cases: functional, cell-based
[1] = Cytotoxicity against human CaEs17 cells after 72 hrs by MTT assay; settings: CaEs17, 72 h
Method in brief: (§1)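 K562, CaEs-17, Bel-7402 and MGC-803 cells in log phase seeded at 5 × 10⁴ cells/mL, incubated with or without test compounds at 37 °C, 5% CO₂; after 72 h MTT (5 mg/mL stock) added for 4 h, formazan dissolved in DMSO, OD read at 490 nm. Negative reference 0.1% DMSO, Taxol positive control. IC50 as mean ± S.D. of three independent experiments.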

[2] = tested on: Bel-7402; test: Cytotoxicity against human Bel7402 cells after 72 hrs by MTT assay; settings: Bel-7402, 72 h; method in brief: as §1
[3] = tested on: MGC-803; test: Cytotoxicity against human MGC803 cells after 72 hrs by MTT assay; settings: MGC-803, 72 h; method in brief: as §1
[4] = tested on: K562; test: Cytotoxicity against human K562 cells after 72 hrs by MTT assay; settings: K562, 72 h; method in brief: as §1

| SMILES | IC50 [1] [µM] | IC50 [2] [µM] | IC50 [3] [µM] | IC50 [4] [µM] |
| --- | --- | --- | --- | --- |
| C=C1C(=O)[C@@]23C(=O)O[C@H]4CCC(C)(C)[C@H]5[C@H](O)OC[C@@]45[C@@H]2CC[C@@H]1[C@H]3OC(=O)c1ccc(OC)cc1 | 2.71 | 1.79 | 3.33 | 0.69 |
| CC(=O)O[C@H]1C(=O)[C@@]2(C)[C@H]([C@H](OC(=O)c3ccccc3)[C@]3(O)C[C@H](OC(=O)[C@H](O)[C@@H](NC(=O)c4ccccc4)c4ccccc4)C(C)=C1C3(C)C)[C@]1(OC(C)=O)CO[C@@H]1C[C@@H]2O [PACLITAXEL] | 0.43 |  |  |  |
| C=C1C(=O)[C@@]23C(=O)O[C@H]4CCC(C)(C)[C@H]5[C@H](O)OC[C@@]45[C@@H]2CC[C@@H]1[C@H]3OC(C)=O | 1.59 | 1.97 | 1.99 | 1.11 |
